Test results published in ChEMBL document CHEMBL1134945, “Synthesis and structure-activity relationships of aminoalkylazetidines as ORL1 receptor ligands” (Bioorg Med Chem Lett, 2002).

Molecular target: Mu-type opioid receptor (Homo sapiens, UniProt P35372)
Test: Binding affinity at human opioid receptor mu 1 was determined by using [3H]diprenorphine radioligand in CHO cell membranes at a concentration of 0.12 nM
Conditions: not given
Procedure, shortened: (§1)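 Ki from competition binding with [3H]diprenorphine on membranes of CHO cells expressing the respective human opioid receptor; means of 2–3 independent determinations.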

Mu-type opioid receptor, sequence (P35372 whole entry): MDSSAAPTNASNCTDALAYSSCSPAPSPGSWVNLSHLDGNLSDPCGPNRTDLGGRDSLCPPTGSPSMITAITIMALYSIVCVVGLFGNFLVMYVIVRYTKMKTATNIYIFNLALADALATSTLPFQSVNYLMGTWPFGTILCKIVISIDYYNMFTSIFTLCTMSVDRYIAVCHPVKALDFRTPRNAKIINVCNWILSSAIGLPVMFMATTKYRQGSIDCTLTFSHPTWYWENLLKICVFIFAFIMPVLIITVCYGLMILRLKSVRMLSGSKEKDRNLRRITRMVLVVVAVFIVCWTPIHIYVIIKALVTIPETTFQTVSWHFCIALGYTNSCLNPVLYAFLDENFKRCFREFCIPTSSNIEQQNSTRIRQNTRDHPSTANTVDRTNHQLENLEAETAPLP

| SMILES | Ki [nM] |
| --- | --- |
| CCCCC(c1cc(F)cc(F)c1)N1CC[C@H]1[C@H](N)c1cccc(Cl)c1 (some centres undefined) | 3980 |
| CCCCCC(c1ccccc1)N1CC[C@H]1[C@@H](N)c1cccc(Cl)c1 (some centres undefined) | 2150 |
| N[C@H](c1cccc(Cl)c1)[C@@H]1CCN1C(c1ccc(Cl)cc1)c1ccc(Cl)cc1 | 3450 |
| N[C@@H](c1cccc(C(F)(F)F)c1)[C@@H]1CCN1C(c1ccccc1)c1ccccc1 (stereo in doubt; (+\-)-1) [listing 1 of 2 here] | 1970 |
| CCCCC(CCCC)N1CC[C@H]1[C@@H](N)c1cccc(Cl)c1 | 9670 |
| COc1ccc([C@H](N)[C@@H]2CCN2C(c2ccccc2)c2ccccc2)cc1 | 865 |
| Cc1ccc([C@H](N)[C@@H]2CCN2C(c2ccccc2)c2ccccc2)cc1 | 488 |
| CCCCC(c1cccc(F)c1)N1CC[C@H]1[C@@H](N)c1cccc(Cl)c1 (some centres undefined) | 4700 |
| CCCCCCC(c1ccccc1)N1CC[C@H]1[C@@H](N)c1cccc(Cl)c1 (some centres undefined) | 1590 |
| N[C@@H](c1cccc(Cl)c1)[C@@H]1CCN1C(c1ccccc1)c1ccccc1 | 1650 |
| CCCC(c1ccccc1)N1CC[C@H]1[C@@H](N)c1cccc(Cl)c1 (some centres undefined) | 4130 |
| CCCCC(c1cccc(F)c1)N1CC[C@H]1[C@H](N)c1cccc(Cl)c1 (some centres undefined) | 1600 |
| N[C@H](c1cccc(Cl)c1)[C@@H]1CCN1C(c1ccc(Br)cc1)c1ccc(Br)cc1 | 2500 |
| N[C@@H](c1ccc(Cl)cc1)[C@@H]1CCN1C(c1ccccc1)c1ccccc1 | 586 |

Molecular target: Kappa-type opioid receptor (Homo sapiens, UniProt P41145)
Sequence (P41145 whole entry): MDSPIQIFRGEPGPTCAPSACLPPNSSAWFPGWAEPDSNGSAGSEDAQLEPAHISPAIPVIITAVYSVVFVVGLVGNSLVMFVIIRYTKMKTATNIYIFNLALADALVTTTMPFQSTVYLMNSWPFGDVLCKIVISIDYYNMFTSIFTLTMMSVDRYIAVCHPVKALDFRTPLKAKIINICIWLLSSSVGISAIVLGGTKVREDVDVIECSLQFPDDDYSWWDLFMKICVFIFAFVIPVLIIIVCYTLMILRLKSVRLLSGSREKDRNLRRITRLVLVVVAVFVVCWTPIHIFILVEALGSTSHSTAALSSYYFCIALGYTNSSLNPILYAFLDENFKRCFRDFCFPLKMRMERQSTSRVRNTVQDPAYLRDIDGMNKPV
Test: Binding affinity at human opioid receptor kappa 1 was determined by using [3H]diprenorphine radioligand in CHO cell membranes at a concentration of 0.31 nM
Conditions: not given
Procedure, shortened: as §1

| SMILES | Ki [nM] |
| --- | --- |
| CCCCC(c1cc(F)cc(F)c1)N1CC[C@H]1[C@H](N)c1cccc(Cl)c1 (some centres undefined) | 4220 |
| CCCCCC(c1ccccc1)N1CC[C@H]1[C@@H](N)c1cccc(Cl)c1 (some centres undefined) | 3910 |
| N[C@H](c1cccc(Cl)c1)[C@@H]1CCN1C(c1ccc(Cl)cc1)c1ccc(Cl)cc1 | 3250 |
| N[C@@H](c1cccc(C(F)(F)F)c1)[C@@H]1CCN1C(c1ccccc1)c1ccccc1 (stereo in doubt; (+\-)-1) [listing 1 of 2 here] | 1630 |
| CCCCC(CCCC)N1CC[C@H]1[C@@H](N)c1cccc(Cl)c1 | 4260 |
| COc1ccc([C@H](N)[C@@H]2CCN2C(c2ccccc2)c2ccccc2)cc1 | 1340 |
| Cc1ccc([C@H](N)[C@@H]2CCN2C(c2ccccc2)c2ccccc2)cc1 | 660 |
| CCCCC(c1cccc(F)c1)N1CC[C@H]1[C@@H](N)c1cccc(Cl)c1 (some centres undefined) | 4120 |
| CCCCCCC(c1ccccc1)N1CC[C@H]1[C@@H](N)c1cccc(Cl)c1 (some centres undefined) | 1940 |
| N[C@@H](c1cccc(Cl)c1)[C@@H]1CCN1C(c1ccccc1)c1ccccc1 | 1230 |
| CCCC(c1ccccc1)N1CC[C@H]1[C@@H](N)c1cccc(Cl)c1 (some centres undefined) | 2940 |
| CCCCC(c1cccc(F)c1)N1CC[C@H]1[C@H](N)c1cccc(Cl)c1 (some centres undefined) | 2130 |
| N[C@H](c1cccc(Cl)c1)[C@@H]1CCN1C(c1ccc(Br)cc1)c1ccc(Br)cc1 | 1480 |
| N[C@@H](c1ccc(Cl)cc1)[C@@H]1CCN1C(c1ccccc1)c1ccccc1 | 607 |

Molecular target: Delta-type opioid receptor (Homo sapiens, UniProt P41143)
Sequence (P41143 whole entry): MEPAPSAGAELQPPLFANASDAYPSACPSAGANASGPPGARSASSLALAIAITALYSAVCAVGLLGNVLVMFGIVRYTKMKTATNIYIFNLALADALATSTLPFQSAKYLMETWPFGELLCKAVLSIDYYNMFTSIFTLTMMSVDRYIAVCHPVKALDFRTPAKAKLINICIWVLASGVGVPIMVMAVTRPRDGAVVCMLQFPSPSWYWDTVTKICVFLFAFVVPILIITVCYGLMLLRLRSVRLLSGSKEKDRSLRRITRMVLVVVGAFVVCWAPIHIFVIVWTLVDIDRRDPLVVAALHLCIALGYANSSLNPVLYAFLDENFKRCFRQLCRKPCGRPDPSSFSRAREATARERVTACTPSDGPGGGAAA
Test: Binding affinity at human opioid receptor delta 1 was determined by using [3H]diprenorphine radioligand in CHO cell membranes at a concentration of 0.8 nM
Conditions: not given
Procedure, shortened: as §1

| SMILES | Ki [nM] |
| --- | --- |
| CCCCC(c1cc(F)cc(F)c1)N1CC[C@H]1[C@H](N)c1cccc(Cl)c1 (some centres undefined) | 11200 |
| CCCCCC(c1ccccc1)N1CC[C@H]1[C@@H](N)c1cccc(Cl)c1 (some centres undefined) | 7580 |
| N[C@H](c1cccc(Cl)c1)[C@@H]1CCN1C(c1ccc(Cl)cc1)c1ccc(Cl)cc1 | 5010 |
| N[C@@H](c1cccc(C(F)(F)F)c1)[C@@H]1CCN1C(c1ccccc1)c1ccccc1 (stereo in doubt; (+\-)-1) [listing 1 of 2 here] | 6090 |
| CCCCC(CCCC)N1CC[C@H]1[C@@H](N)c1cccc(Cl)c1 | 31800 |
| COc1ccc([C@H](N)[C@@H]2CCN2C(c2ccccc2)c2ccccc2)cc1 | 2920 |
| Cc1ccc([C@H](N)[C@@H]2CCN2C(c2ccccc2)c2ccccc2)cc1 | 1860 |
| CCCCC(c1cccc(F)c1)N1CC[C@H]1[C@@H](N)c1cccc(Cl)c1 (some centres undefined) | 12300 |
| CCCCCCC(c1ccccc1)N1CC[C@H]1[C@@H](N)c1cccc(Cl)c1 (some centres undefined) | 4980 |
| N[C@@H](c1cccc(Cl)c1)[C@@H]1CCN1C(c1ccccc1)c1ccccc1 | 8340 |
| CCCC(c1ccccc1)N1CC[C@H]1[C@@H](N)c1cccc(Cl)c1 (some centres undefined) | 10100 |
| CCCCC(c1cccc(F)c1)N1CC[C@H]1[C@H](N)c1cccc(Cl)c1 (some centres undefined) | 8710 |
| N[C@H](c1cccc(Cl)c1)[C@@H]1CCN1C(c1ccc(Br)cc1)c1ccc(Br)cc1 | 4990 |
| N[C@@H](c1ccc(Cl)cc1)[C@@H]1CCN1C(c1ccccc1)c1ccccc1 | 1440 |

Molecular target: T1, Nociceptin receptor (Homo sapiens, UniProt P41146)
T1 sequence (P41146 whole entry): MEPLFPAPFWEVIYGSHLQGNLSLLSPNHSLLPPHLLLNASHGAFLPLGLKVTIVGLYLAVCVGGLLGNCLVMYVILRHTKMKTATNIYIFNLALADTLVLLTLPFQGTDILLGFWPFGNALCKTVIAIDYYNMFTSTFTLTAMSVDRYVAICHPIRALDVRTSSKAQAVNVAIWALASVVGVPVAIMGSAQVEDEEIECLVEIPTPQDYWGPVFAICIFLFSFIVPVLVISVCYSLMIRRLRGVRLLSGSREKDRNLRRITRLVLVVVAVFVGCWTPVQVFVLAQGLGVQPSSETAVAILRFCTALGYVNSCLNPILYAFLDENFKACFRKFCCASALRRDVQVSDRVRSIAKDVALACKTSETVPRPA
Test: Binding affinity at human ORL1 receptor was determined by using [125I]nociceptin radioligand in Chinese hamster ovary (CHO) cell membranes at a concentration of 23 pM
Conditions: not given
Procedure, shortened: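 Competition binding against [125I]Nociceptin on membranes of CHO cells expressing human ORL1; Ki derived; means of 2–3 independent determinations.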

| SMILES | Ki [nM] |
| --- | --- |
| N[C@H](c1cccc(Cl)c1)[C@@H]1CCN1C(c1cccc(C(F)(F)F)c1)c1cccc(C(F)(F)F)c1 | 2590 |
| CCCCC(c1cc(F)cc(F)c1)N1CC[C@H]1[C@H](N)c1cccc(Cl)c1 (some centres undefined) | 49 |
| CCCCCC(c1ccccc1)N1CC[C@H]1[C@@H](N)c1cccc(Cl)c1 (some centres undefined) | 772 |
| N[C@H](c1cccc(Cl)c1)[C@@H]1CCN1C(c1ccc(Cl)cc1)c1ccc(Cl)cc1 | 3220 |
| N[C@@H](c1cccc(C(F)(F)F)c1)[C@@H]1CCN1C(c1ccccc1)c1ccccc1 (stereo in doubt; (+\-)-1) [listing 1 of 2 here] | 31 |
| CCCCC(CCCC)N1CC[C@H]1[C@@H](N)c1cccc(Cl)c1 | 1340 |
| COc1ccc([C@H](N)[C@@H]2CCN2C(c2ccccc2)c2ccccc2)cc1 | 198 |
| Cc1ccc([C@H](N)[C@@H]2CCN2C(c2ccccc2)c2ccccc2)cc1 | 94 |
| CCCCC(c1cccc(F)c1)N1CC[C@H]1[C@@H](N)c1cccc(Cl)c1 (some centres undefined) | 680 |
| CCCCCCC(c1ccccc1)N1CC[C@H]1[C@@H](N)c1cccc(Cl)c1 (some centres undefined) | 1020 |
| N[C@@H](c1cccc(Cl)c1)[C@@H]1CCN1C(c1ccccc1)c1ccccc1 | 37 |
| CCCC(c1ccccc1)N1CC[C@H]1[C@@H](N)c1cccc(Cl)c1 (some centres undefined) | 367 |
| CCCCC(c1cccc(F)c1)N1CC[C@H]1[C@H](N)c1cccc(Cl)c1 (some centres undefined) | 26 |
| N[C@H](c1cccc(Cl)c1)[C@@H]1CCN1C(c1ccc(Br)cc1)c1ccc(Br)cc1 | 2530 |
| N[C@@H](c1ccc(Cl)cc1)[C@@H]1CCN1C(c1ccccc1)c1ccccc1 | 152 |

Molecular target: T1, Nociceptin receptor
Test: Functional [35S]GTP-gamma-S, binding for human ORL1 receptor carried out in CHO cell membranes.
Type: cell-based
Conditions: filed as agonist
Procedure, shortened: (§2)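 [35S]GTPγS binding on membranes of CHO cells expressing human ORL1, 1 h incubation before assay start. Agonist: raises [35S]GTPγS binding. Antagonist: no effect on basal binding but blocks the Nociceptin-induced rise.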

| SMILES | Activity |
| --- | --- |
| N[C@@H](c1cccc(C(F)(F)F)c1)[C@@H]1CCN1C(c1ccccc1)c1ccccc1 (stereo in doubt; (+)-1a) | Agonist |
| CCCCC(c1cccc(F)c1)N1CC[C@H]1[C@H](N)c1cccc(Cl)c1 (some centres undefined) | Agonist |
| N[C@@H](c1cccc(C(F)(F)F)c1)[C@@H]1CCN1C(c1ccccc1)c1ccccc1 (stereo in doubt; (+\-)-1) [listing 2 of 2 here] | Agonist |
| N[C@@H](c1ccc(Cl)cc1)[C@@H]1CCN1C(c1ccccc1)c1ccccc1 | Agonist |

Molecular target: T1, Nociceptin receptor
Test: Compound was evaluated for functional [35S]GTP-gamma-S, binding for human ORL1 receptor carried out in CHO cell membranes; Compound acts as Agonist
Type: cell-based
Conditions: filed as agonist
Procedure, shortened: as §2

| SMILES | Activity |
| --- | --- |
| CCCCC(c1cc(F)cc(F)c1)N1CC[C@H]1[C@H](N)c1cccc(Cl)c1 (some centres undefined) | Agonist |

Molecular target: T1, Nociceptin receptor
Test: Concentration of compound that inhibits the binding of human ORL1 receptor in CHO cell membranes in the presence of [125I]nociceptin radioligand at a concentration of 10 uM
Conditions: not given

| SMILES | inhibition [%] |
| --- | --- |
| COc1cccc([C@H](N)[C@@H]2CCN2C(c2ccccc2)c2ccccc2)c1 | 45 |
| Cc1cccc([C@H](N)[C@@H]2CCN2C(c2ccccc2)c2ccccc2)c1 | 3 |
